Data reported in ChEMBL document CHEMBL1155528, “1,4-dihydropyrazolo[4,3-d]imidazole phenyl derivatives: a novel type II Raf kinase inhibitors” (Bioorg Med Chem Lett, 2010).
One block for each molecule: values may come before it. The source made the active and inactive calls. The rule behind the calls is not given here.

Experiments:
[1] = test system: WM3629; experiment: (§1) Antiproliferative activity against human WM3629 cells after 24 hrs by MTT assay; type: functional
Procedure, shortened: (§2)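 WM3629 cells (Wistar Institute) were kept in Tu2% medium. GI50 was determined by MTT as for A375P: 5 × 10³ cells/well, 24 h settling, 12-point threefold serial dilutions, and absorbance at 590 nm.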

[2] = test system: A375P; experiment: (§3) Antiproliferative activity against human A375P cells after 24 hrs by MTT assay; type: functional
Procedure, shortened: (§4)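 A375P cells (ATCC) grown in DMEM with 10% FBS and 1% penicillin/streptomycin at 37 °C, 5% CO2. Detached with 0.05% trypsin–0.02% EDTA, seeded at 5 × 10³ cells/well, and left 24 h before 12-point threefold serial dilutions were added. Viability was read by MTT reduction (CellTiter 96) at 590 nm, and GI50 was derived.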

[3] = as §1; type: functional; conditions: WM3629, 24 h; procedure, shortened: as §2
[4] = as §3; type: functional; procedure, shortened: as §4
[5] = target: T1, RAF proto-oncogene serine/threonine-protein kinase (Homo sapiens, UniProt P04049); experiment: Inhibition of human cRAF using [33P-ATP] as a substrate by scintillation counting
T1 sequence (P04049 whole entry): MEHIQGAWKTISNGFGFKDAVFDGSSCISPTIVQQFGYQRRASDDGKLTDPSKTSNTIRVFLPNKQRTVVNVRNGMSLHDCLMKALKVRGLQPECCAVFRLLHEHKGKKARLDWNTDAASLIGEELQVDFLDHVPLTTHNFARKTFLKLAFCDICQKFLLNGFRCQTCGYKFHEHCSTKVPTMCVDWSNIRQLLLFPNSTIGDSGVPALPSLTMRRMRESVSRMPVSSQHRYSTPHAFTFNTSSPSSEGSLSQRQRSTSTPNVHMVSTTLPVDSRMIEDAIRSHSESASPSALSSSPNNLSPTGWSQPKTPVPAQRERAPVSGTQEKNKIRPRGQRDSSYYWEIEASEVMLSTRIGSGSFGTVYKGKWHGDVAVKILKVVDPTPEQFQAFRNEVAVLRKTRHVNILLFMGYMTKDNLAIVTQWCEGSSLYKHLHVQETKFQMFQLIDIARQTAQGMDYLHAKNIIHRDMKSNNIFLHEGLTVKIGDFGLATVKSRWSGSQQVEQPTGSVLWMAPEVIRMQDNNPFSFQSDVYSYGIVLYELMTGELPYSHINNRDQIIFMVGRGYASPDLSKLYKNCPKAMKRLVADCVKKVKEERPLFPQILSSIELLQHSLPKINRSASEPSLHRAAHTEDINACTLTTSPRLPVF
Procedure, shortened: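 Run 40 min at room temperature, then stopped with 3% phosphoric acid. Spotted on P30 filter mat, washed in 75 mM phosphoric acid and methanol, dried, and scintillation-counted. IC50 came from a profiler service.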

[6] = target: Tyrosine-protein kinase SYK (Homo sapiens) (UniProt P43405); experiment: Inhibition of human SYK; conditions: concentration not given here
[7] = target: Ribosomal protein S6 kinase beta-1 (Homo sapiens) (UniProt P23443); experiment: Inhibition of human p701S6K; conditions: concentration not given here
Procedure, shortened: (§5)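 Tested in an outsourced 30-kinase profiling service panel at a single concentration of 10, with percent inhibition reported.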

[8] = target: Receptor-type tyrosine-protein kinase FLT3 (Homo sapiens) (UniProt P36888); experiment: Inhibition of human Flt3; conditions: concentration not given here; procedure, shortened: as §5
[9] = target: Tyrosine-protein kinase ABL1 (Homo sapiens) (UniProt P00519); experiment: Inhibition of human ABL; conditions: concentration not given here; procedure, shortened: as §5
[10] = target: Platelet-derived growth factor receptor alpha (Homo sapiens) (UniProt P16234); experiment: Inhibition of human PDGFRalpha; conditions: concentration not given here; procedure, shortened: as §5
[11] = target: Angiopoietin-1 receptor (Homo sapiens) (UniProt Q02763); experiment: Inhibition of human Tie2; conditions: concentration not given here; procedure, shortened: as §5
[12] = target: Casein kinase II (Homo sapiens) (UniProt P67870+P68400+P19784); experiment: Inhibition of human CK2; type: protein-complex assay; conditions: concentration not given here; procedure, shortened: as §5
[13] = species: Rattus norvegicus; experiment: Inhibition of rat AMPK; conditions: concentration not given here
Procedure, shortened: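 Part of an outsourced radiometric kinase panel of 30 kinases, tested at a single concentration of 10 µM. Read-out is percent inhibition of kinase activity.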

[14] = target: Aurora kinase A (Homo sapiens) (UniProt O14965); experiment: Inhibition of human aurora A; conditions: concentration not given here; procedure, shortened: as §5
Sequence of Aurora kinase A (Homo sapiens) (O14965 whole entry): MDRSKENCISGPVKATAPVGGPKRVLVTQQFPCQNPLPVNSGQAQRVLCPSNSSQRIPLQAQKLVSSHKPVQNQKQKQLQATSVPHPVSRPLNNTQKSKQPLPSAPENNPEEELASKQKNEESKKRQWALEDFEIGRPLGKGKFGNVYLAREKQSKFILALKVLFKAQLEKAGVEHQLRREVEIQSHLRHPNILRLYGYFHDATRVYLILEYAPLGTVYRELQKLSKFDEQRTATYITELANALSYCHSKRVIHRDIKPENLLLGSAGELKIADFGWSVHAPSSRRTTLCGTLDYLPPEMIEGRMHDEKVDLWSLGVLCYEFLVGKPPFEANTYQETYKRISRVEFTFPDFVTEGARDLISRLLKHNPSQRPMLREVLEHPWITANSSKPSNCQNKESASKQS

[15] = target: Hepatocyte growth factor receptor (Homo sapiens) (UniProt P08581); experiment: Inhibition of human Met; conditions: concentration not given here; procedure, shortened: as §5
Sequence of Hepatocyte growth factor receptor (Homo sapiens) (P08581 whole entry): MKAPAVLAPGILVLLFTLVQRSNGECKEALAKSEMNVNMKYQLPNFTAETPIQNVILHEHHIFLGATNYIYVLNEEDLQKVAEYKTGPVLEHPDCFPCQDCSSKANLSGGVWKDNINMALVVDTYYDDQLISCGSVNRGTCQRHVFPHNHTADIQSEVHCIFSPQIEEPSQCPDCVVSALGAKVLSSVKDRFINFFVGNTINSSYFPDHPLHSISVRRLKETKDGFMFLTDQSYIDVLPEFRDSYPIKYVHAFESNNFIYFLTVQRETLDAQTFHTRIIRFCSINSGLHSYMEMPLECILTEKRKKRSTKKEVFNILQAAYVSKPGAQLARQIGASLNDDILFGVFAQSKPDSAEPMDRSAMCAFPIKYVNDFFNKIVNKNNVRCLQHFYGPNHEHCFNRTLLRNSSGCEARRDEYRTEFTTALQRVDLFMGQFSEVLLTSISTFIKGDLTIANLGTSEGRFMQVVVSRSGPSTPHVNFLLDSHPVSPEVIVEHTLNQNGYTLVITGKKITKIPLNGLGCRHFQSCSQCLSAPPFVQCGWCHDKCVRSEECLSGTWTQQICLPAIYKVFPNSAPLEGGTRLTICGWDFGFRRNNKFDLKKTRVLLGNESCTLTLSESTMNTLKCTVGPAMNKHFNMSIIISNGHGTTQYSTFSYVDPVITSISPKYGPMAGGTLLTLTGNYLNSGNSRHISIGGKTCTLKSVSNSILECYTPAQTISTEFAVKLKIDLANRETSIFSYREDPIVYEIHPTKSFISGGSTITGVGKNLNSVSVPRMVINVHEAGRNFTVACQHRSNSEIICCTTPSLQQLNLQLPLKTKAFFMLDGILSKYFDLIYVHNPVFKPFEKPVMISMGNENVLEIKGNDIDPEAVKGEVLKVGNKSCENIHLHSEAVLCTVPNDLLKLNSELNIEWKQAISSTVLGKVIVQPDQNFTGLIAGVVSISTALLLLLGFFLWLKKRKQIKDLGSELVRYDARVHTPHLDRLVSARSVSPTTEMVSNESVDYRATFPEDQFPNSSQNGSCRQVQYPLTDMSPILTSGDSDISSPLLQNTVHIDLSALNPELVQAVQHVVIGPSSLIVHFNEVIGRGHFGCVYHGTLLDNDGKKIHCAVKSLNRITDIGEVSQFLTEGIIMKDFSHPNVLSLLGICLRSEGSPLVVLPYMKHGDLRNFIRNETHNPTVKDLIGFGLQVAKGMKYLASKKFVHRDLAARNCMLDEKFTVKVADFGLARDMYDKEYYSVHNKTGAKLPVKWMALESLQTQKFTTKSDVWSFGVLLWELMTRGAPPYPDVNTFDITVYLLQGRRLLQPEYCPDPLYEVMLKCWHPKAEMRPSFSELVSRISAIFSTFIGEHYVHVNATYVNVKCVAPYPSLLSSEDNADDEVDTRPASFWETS

[16] = target: Inhibitor of nuclear factor kappa-B kinase subunit beta (Homo sapiens) (UniProt O14920); experiment: Inhibition of human IKK-beta; conditions: concentration not given here; procedure, shortened: as §5
[17] = target: Vascular endothelial growth factor receptor 2 (Homo sapiens) (UniProt P35968); experiment: Inhibition of human KDR; conditions: concentration not given here; procedure, shortened: as §5
[18] = target: BDNF/NT-3 growth factors receptor (Homo sapiens) (UniProt Q16620); experiment: Inhibition of human TrkB; conditions: concentration not given here; procedure, shortened: as §5
[19] = target: Insulin receptor (Homo sapiens) (UniProt P06213); experiment: Inhibition of human IR; conditions: concentration not given here; procedure, shortened: as §5
[20] = target: Cyclin-dependent kinase 5/CDK5 activator 1 (Homo sapiens) (UniProt Q00535+Q15078); experiment: Inhibition of human CDK5/p35; type: protein-complex assay; conditions: concentration not given here; procedure, shortened: as §5
[21] = target: Macrophage colony-stimulating factor 1 receptor (Homo sapiens) (UniProt P07333); experiment: Inhibition of human FMS; conditions: concentration not given here; procedure, shortened: as §5
[22] = target: Tyrosine-protein kinase JAK2 (Homo sapiens) (UniProt O60674); experiment: Inhibition of human JAK2; conditions: concentration not given here; procedure, shortened: as §5
[23] = target: Tyrosine-protein kinase receptor UFO (Homo sapiens) (UniProt P30530); experiment: Inhibition of human AXL; conditions: concentration not given here; procedure, shortened: as §5
[24] = target: Mast/stem cell growth factor receptor Kit (Homo sapiens) (UniProt P10721); experiment: Inhibition of human cKIT; conditions: concentration not given here; procedure, shortened: as §5
[25] = target: Fibroblast growth factor receptor 1 (Homo sapiens) (UniProt P11362); experiment: Inhibition of human FGFR1; conditions: concentration not given here; procedure, shortened: as §5
[26] = target: Cyclin-dependent kinase 2/cyclin E1 (Homo sapiens) (UniProt P24864+P24941); experiment: Inhibition of human CDK2/cyclin E; type: protein-complex assay; conditions: concentration not given here; procedure, shortened: as §5
[27] = target: Serine/threonine-protein kinase PLK1 (Homo sapiens) (UniProt P53350); experiment: Inhibition of human PLK1; conditions: concentration not given here; procedure, shortened: as §5
[28] = target: Proto-oncogene tyrosine-protein kinase Src (Homo sapiens) (UniProt P12931); experiment: Inhibition of human cSRC; conditions: concentration not given here; procedure, shortened: as §5
[29] = target: Tyrosine-protein kinase BTK (Homo sapiens) (UniProt Q06187); experiment: Inhibition of human BTK; conditions: concentration not given here; procedure, shortened: as §5
[30] = target: ALK tyrosine kinase receptor (Homo sapiens) (UniProt Q9UM73); experiment: Inhibition of human ALK; conditions: concentration not given here; procedure, shortened: as §5
Sequence of ALK tyrosine kinase receptor (Homo sapiens) (Q9UM73 19-1620 limits assumed): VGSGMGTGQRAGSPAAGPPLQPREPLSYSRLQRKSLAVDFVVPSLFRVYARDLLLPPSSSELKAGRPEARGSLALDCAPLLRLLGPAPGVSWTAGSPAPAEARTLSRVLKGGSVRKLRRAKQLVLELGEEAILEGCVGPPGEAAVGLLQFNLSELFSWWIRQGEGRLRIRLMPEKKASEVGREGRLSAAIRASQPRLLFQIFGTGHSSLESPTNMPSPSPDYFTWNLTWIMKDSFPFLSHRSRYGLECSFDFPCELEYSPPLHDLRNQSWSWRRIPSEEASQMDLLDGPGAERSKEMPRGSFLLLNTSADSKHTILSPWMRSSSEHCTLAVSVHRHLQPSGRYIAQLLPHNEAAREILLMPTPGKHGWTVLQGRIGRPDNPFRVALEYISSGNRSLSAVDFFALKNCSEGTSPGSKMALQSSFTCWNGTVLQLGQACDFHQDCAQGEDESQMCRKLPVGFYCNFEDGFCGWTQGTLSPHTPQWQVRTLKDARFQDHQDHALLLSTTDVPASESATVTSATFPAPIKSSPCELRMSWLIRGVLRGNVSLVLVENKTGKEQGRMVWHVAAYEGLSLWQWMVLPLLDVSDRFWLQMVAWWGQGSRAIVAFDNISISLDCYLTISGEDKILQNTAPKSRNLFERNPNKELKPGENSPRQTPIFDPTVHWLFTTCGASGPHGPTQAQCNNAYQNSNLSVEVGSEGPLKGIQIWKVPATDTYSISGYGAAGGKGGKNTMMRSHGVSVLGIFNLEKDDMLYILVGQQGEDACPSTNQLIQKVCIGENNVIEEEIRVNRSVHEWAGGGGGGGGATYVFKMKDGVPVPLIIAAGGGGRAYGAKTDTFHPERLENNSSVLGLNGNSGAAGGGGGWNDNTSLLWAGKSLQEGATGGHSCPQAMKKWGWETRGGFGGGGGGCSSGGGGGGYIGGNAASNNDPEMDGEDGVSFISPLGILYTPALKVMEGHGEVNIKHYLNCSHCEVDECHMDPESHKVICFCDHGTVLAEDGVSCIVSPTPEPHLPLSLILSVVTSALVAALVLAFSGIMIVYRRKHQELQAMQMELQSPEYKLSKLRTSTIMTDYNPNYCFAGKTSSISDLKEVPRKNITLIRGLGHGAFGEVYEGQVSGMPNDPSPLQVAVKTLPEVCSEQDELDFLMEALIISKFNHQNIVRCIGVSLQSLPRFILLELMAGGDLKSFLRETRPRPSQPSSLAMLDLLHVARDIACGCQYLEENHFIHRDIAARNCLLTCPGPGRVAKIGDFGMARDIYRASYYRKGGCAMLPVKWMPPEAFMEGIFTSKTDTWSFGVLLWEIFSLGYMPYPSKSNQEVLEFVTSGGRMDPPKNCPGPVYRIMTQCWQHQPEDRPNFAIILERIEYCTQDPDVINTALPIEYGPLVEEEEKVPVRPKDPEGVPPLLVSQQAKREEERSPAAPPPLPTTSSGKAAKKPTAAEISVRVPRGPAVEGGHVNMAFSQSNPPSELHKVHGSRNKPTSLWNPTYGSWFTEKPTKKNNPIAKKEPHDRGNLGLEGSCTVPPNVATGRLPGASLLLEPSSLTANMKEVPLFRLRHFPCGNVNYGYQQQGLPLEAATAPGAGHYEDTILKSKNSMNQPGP

[31] = target: Insulin-like growth factor 1 receptor (Homo sapiens) (UniProt P08069); experiment: Inhibition of human IGF1R; conditions: concentration not given here; procedure, shortened: as §5
[32] = target: T1, RAF proto-oncogene serine/threonine-protein kinase; experiment: Inhibition of human RAF; conditions: concentration not given here
Procedure, shortened: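 Human C-Raf (5–10 mU) incubated with 0.66 mg/mL myelin basic protein in 25 mM Tris pH 7.5, 0.02 mM EGTA, 10 mM Mg acetate. Spotted on P30 filter, washed in 75 mM phosphoric acid and methanol, then scintillation counted. Outsourced profiling service.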

[33] = target: Ephrin type-A receptor 1 (Homo sapiens) (UniProt P21709); experiment: Inhibition of human EphA1; conditions: concentration not given here; procedure, shortened: as §5
[34] = target: Cytoplasmic tyrosine-protein kinase BMX (Homo sapiens) (UniProt P51813); experiment: Inhibition of human BMX; conditions: concentration not given here; procedure, shortened: as §5
Sequence of Cytoplasmic tyrosine-protein kinase BMX (Homo sapiens) (P51813 whole entry): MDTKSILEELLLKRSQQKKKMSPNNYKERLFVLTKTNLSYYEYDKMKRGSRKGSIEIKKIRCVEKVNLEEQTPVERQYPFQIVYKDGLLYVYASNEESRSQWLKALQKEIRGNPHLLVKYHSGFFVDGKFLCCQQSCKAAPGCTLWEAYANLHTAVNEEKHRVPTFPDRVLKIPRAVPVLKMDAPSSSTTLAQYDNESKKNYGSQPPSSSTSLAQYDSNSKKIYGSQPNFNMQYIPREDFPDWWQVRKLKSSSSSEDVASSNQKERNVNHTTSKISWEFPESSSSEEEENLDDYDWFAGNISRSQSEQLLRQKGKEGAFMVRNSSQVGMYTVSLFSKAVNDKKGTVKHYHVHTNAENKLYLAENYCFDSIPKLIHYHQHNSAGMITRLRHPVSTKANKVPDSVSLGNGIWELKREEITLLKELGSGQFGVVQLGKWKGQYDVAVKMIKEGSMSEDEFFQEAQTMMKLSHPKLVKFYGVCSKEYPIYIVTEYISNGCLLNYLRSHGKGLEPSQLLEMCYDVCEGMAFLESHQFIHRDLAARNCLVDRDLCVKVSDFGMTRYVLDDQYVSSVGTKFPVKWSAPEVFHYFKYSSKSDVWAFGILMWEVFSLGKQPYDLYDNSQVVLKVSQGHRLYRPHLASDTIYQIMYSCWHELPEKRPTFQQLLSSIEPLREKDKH

GI50 [2]: inactive
Structure (SMILES): Cc1cc(NC(=O)Nc2cccc(Cl)c2Cl)ccc1-c1nc2[nH]ncc2[nH]1
GI50 [1]: inactive

Structure (SMILES): CNC(=O)c1cc(Oc2ccc(NC(=O)Nc3ccc(Cl)c(C(F)(F)F)c3)cc2)ccn1 [SORAFENIB]
GI50 [3]: 0.65 µM
GI50 [4]: 5.58 µM

GI50 [2]: inactive
Structure (SMILES): COc1ccc(Cn2ncc3[nH]c(-c4ccc(NC(=O)Nc5nc6ccc(C)cc6s5)cc4C)nc32)cc1
GI50 [1]: inactive

Structure (SMILES): COc1ccc(Cn2ncc3c2nc(-c2ccc(NC(=O)Nc4cc(Cl)cc(C(F)(F)F)c4)cc2C)n3C)cc1
GI50 [3]: 3.77 µM
GI50 [4]: 51.5 µM

Structure (SMILES): O=C(Nc1ccc(-c2nc3c(cnn3Cc3ccccc3)[nH]2)cc1)Nc1ccc(Cl)c(Cl)c1
GI50 [3]: 42.8 µM
GI50 [4]: > 100 µM

Structure (SMILES): COc1ccc(Cn2ncc3[nH]c(-c4cc(NC(=O)Nc5cc(Cl)cc(C(F)(F)F)c5)ccc4C)nc32)cc1
GI50 [3]: > 100 µM
GI50 [4]: > 100 µM

Structure (SMILES): Cc1cc(NC(=O)Nc2cc(Cl)cc(C(F)(F)F)c2)ccc1-c1nc2[nH]ncc2[nH]1
GI50 [3]: 14.4 µM
GI50 [4]: > 100 µM

IC50 ([5]; read-out: IC50): 0.37 µM
Structure (SMILES): O=C(Nc1ccc(-c2nc3c(cnn3Cc3ccccc3)[nH]2)cc1)Nc1cc(Cl)cc(C(F)(F)F)c1
GI50 [3]: 0.75 µM
GI50 [4]: 6.65 µM

GI50 [2]: inactive
Structure (SMILES): Cc1ccc(NC(=O)Nc2cccc(Cl)c2Cl)cc1-c1nc2[nH]ncc2[nH]1
GI50 [1]: inactive

GI50 [2]: inactive
Structure (SMILES): Cc1ccc(NC(=O)c2cc(N3CCOCC3)cc(C(F)(F)F)c2)cc1-c1nc2[nH]ncc2[nH]1
GI50 [1]: inactive

IC50 ([5]; read-out: IC50): 0.156 µM
Structure (SMILES): Cc1ccc(NC(=O)Nc2cc(N3CCOCC3)cc(C(F)(F)F)c2)cc1-c1nc2c(cnn2Cc2ccccc2)[nH]1
GI50 [3]: 0.72 µM
GI50 [4]: 4.29 µM

inhibition [6]: 16%
inhibition [7]: 4%
inhibition [8]: 53%
inhibition [9]: 37%
inhibition [10]: 0%
inhibition [11]: 82%
inhibition [12]: 8%
inhibition [13]: 5%
inhibition [14]: 10%
IC50 ([5]; read-out: IC50): 0.05 µM
inhibition [15]: 0%
inhibition [16]: 16%
inhibition [17]: 8%
inhibition [18]: 62%
inhibition [19]: 0%
inhibition [20]: 0%
inhibition [21]: 42%
inhibition [22]: 0%
inhibition [23]: 6%
inhibition [24]: 0%
inhibition [25]: 26%
inhibition [26]: 33%
inhibition [27]: 8%
inhibition [28]: 20%
inhibition [29]: 10%
inhibition [30]: 61%
inhibition [31]: 35%
inhibition [32]: 96%
inhibition [33]: 30%
inhibition [34]: 16%
Structure (SMILES): Cc1cn(-c2cc(NC(=O)Nc3ccc(-c4nc5[nH]ncc5[nH]4)c(C)c3)cc(C(F)(F)F)c2)cn1
GI50 [3]: 0.86 µM
GI50 [4]: 2.24 µM

IC50 ([5]; read-out: IC50): 0.839 µM
Structure (SMILES): COc1ccc(Cn2ncc3[nH]c(-c4cc(NC(=O)Nc5ccc(Cl)c(Cl)c5)ccc4C)nc32)cc1
GI50 [3]: 1.35 µM
GI50 [4]: 15.3 µM

IC50 ([5]; read-out: IC50): 0.076 µM
Structure (SMILES): Cc1ccc(NC(=O)Nc2cc(Cl)cc(C(F)(F)F)c2)cc1-c1nc2c(cnn2Cc2ccccc2)[nH]1
GI50 [3]: 0.85 µM
GI50 [4]: 3.79 µM

GI50 [2]: inactive
Structure (SMILES): Cc1ccc2nc(NC(=O)Nc3ccc(-c4nc5[nH]ncc5[nH]4)c(C)c3)sc2c1
GI50 [1]: inactive

Structure (SMILES): Cc1c(F)cc(F)c(NC(=O)Nc2ccc(-c3nc4c(cnn4Cc4ccccc4)[nH]3)cc2)c1F
GI50 [3]: 0.98 µM
GI50 [4]: 51.7 µM

Structure (SMILES): Cc1ccc(NC(=O)Nc2cc(Cl)cc(C(F)(F)F)c2)cc1-c1nc2c(cnn2Cc2ccccc2)n1C
GI50 [3]: 5.85 µM
GI50 [4]: 56.3 µM

Structure (SMILES): Cc1ccc(NC(=O)Nc2cc(Cl)cc(C(F)(F)F)c2)cc1-c1nc2[nH]ncc2[nH]1
GI50 [3]: > 100 µM
GI50 [4]: > 100 µM

Structure (SMILES): Cc1cc(NC(=O)Nc2cc(N3CCOCC3)cc(C(F)(F)F)c2)ccc1-c1nc2[nH]ncc2[nH]1
GI50 [1]: inactive
GI50 [4]: > 100 µM

IC50 [5]: Not Active
Structure (SMILES): Cc1cc(NC(=O)Nc2cc(Cl)cc(C(F)(F)F)c2)ccc1-c1nc2c(cnn2Cc2ccccc2)n1C
GI50 [3]: 0.56 µM
GI50 [4]: 4.16 µM

Structure (SMILES): COc1ccc(Cn2ncc3[nH]c(-c4cc(NC(=O)Nc5c(F)cc(F)c(C)c5F)ccc4C)nc32)cc1
GI50 [3]: > 100 µM
GI50 [4]: > 100 µM

Structure (SMILES): Cc1ccc(NC(=O)Nc2c(F)cc(F)c(C)c2F)cc1-c1nc2c(cnn2Cc2ccccc2)[nH]1
GI50 [3]: 1.29 µM
GI50 [4]: 7.73 µM

Structure (SMILES): COc1ccc(Cn2ncc3[nH]c(-c4ccc(NC(=O)Nc5cc(N6CCOCC6)cc(C(F)(F)F)c5)cc4C)nc32)cc1
GI50 [3]: > 100 µM
GI50 [4]: > 100 µM

Structure (SMILES): Cc1ccc(NC(=O)Nc2cc(N3CCOCC3)cc(C(F)(F)F)c2)cc1-c1nc2c(cnn2Cc2ccccc2)n1C
GI50 [3]: > 100 µM
GI50 [4]: > 100 µM

IC50 ([5]; read-out: IC50): 0.146 µM
Structure (SMILES): Cc1ccc(NC(=O)c2cc(Cl)cc(C(F)(F)F)c2)cc1-c1nc2c(cnn2Cc2ccccc2)[nH]1
GI50 [3]: 1.14 µM
GI50 [4]: 2.06 µM
